# Assay outcomes from PubChem.
# PME-1 inh: PME-1 (human) inhibition; AID 2130; recombinant PME-1, FP-Rh probe fluorescence polarization; Q9Y570; inhibition, % at 5.9 µM; hit rate 0.53% among 320,000;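 active = inhibition above the campaign mean of all compounds plus 3 SD, cut at about 26% in these data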;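 also: competitive labeling of PME-1 active site by serine hydrolase directed probe; 0% = PME-1 with DMSO and 100% = wells lacking PME-1 enzyme; inhibitors block probe labeling so polarization falls and inhibition rises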
# Target sequence (Q9Y570 whole entry, looked up): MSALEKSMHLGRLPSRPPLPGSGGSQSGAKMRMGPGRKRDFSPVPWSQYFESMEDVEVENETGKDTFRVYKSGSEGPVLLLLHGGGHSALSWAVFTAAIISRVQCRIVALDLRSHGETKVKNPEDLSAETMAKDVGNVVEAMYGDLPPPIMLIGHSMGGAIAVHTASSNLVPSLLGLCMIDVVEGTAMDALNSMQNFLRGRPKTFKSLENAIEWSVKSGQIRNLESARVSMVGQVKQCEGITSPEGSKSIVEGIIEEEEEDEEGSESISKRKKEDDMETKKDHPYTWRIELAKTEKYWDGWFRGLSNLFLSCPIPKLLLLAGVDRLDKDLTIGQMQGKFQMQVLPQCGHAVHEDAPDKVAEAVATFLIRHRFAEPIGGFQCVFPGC
# SIAE inh: blocks human sialic acid acetylesterase. Q9HAT2. SIAE FP-Rh probe binding, fluorescence polarization. inhibition, % at 9.66 µM. hit rate 0.69% among 370,000;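 active = inhibition above a cutoff: mean of compounds within the control limits plus 3 SD of those, cut at about 17% in these data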;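 also: 0% = plate median of compound wells and 100% = probe without SIAE protein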
# Fam108B inh: blocks mouse Fam108B hydrolase in RBBP9 counter-screen; recombinant Fam108B, FP-Rh probe fluorescence polarization; inhibition, % at 9.51 µM; hit rate 0.33% among 300,000; AID 1947;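 active = inhibition above the screen mean inhibition plus 3 SD, computed separately per campaign, cut at about 18% in these data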;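 also: inhibitors lower polarization as less probe binds the enzyme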
# HTRA1 inh: HTRA1 (human) protease inhibition; Q92743; recombinant HTRA1, FP-rhodamine activity-based probe, fluorescence polarization; inhibition, % at 5.96 µM; hit rate 0.5% among 340,000; in the data active = inhibition above about 36%;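 also: 0% = enzyme with DMSO and 100% = wells lacking enzyme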
# TCR CD3 inh: inhibitors of human TCR-CD3 interaction; TAMRA-labeled TCR probe fluorescence, biochemical; inhibition, % at 9.4 µM; hit rate 0.37% among 360,000; AID 651800; in the data active = inhibition above about 19%;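 also: recombinant mutant TCR 2C K166C tagged with TAMRA read by polarization; 0% = receptor in buffer alone and 100% = receptor with positive control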
# mABHD4 FP: ABHD4 (mouse) inhibition, primary FP screen; inhibition, % at 8.92 µM; hit rate 0.54% among 370,000; purified mABHD4, FP-Rh probe fluorescence polarization;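 active = inhibition exceeding the mean over every tested compound plus 3 SD, cut at about 30% in these data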;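 also: 0% = plate median of compound wells and 100% = S159A mutant with DMSO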
#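 Assay system: mouse ABHD4 enzyme, wild type / Also added: fluorescent activity-based probe FP-Rh / Doses: single nominal dose of 8.92 µM, 0.89% DMSO final / Timing: 45 min compound pre-incubation plus 60 min probe step, 25 °C / Signal: FP readout, ex 525 nm / em 598 nm / Control set: S159A mutant/DMSO as 100%, compound-well median as 0%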
# SIAE inh conf: confirmation of human SIAE inhibitors | shares compounds with SIAE inh | SIAE FP-Rh activity-based probe, fluorescence polarization | inhibition, % at 9.66 µM | hit rate 13% among 2,300 | AID 1117263;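 active = mean inhibition of the replicates above the hit cutoff set in the primary screen, cut at about 17% in these data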;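 also: 0% = SIAE with DMSO and probe and 100% = probe without SIAE; inhibitors lower polarization as more probe stays unbound to SIAE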
# * marks the source's active call; other numbers are inactive results; x = not tested or not shown. Sampled rows, rich in hits. Any-hit rate of the full collection: about 1.8%.
SMILES,PME-1 inh,SIAE inh,Fam108B inh,HTRA1 inh,TCR CD3 inh,mABHD4 FP,SIAE inh conf
O[C@H](COc1ccc(OC(F)(F)F)cc1)CN1CCC(C(O)(c2ccccc2)c2ccccc2)CC1,x,5,x,x,x,12,x
FC(F)(F)c1cc(CNC2CCC23CCC(c2ccccc2)CC3)ccc1Cl (configuration not stated),x,4,x,x,x,3,x
CCN(CC)C(=O)CC[C@H]1CC[C@]2(CCCN(S(=O)(=O)c3ccccc3)C2)O1,x,-1,x,x,x,1,x
Cc1ccccc1C(=O)Nc1ccc(S(=O)(=O)N2CCN(C)CC2)cc1,-3,19*,-3,2,-6,-4,-5
Cc1ccccc1N=Cc1ccc[nH]1,x,0,x,1,-10,-5,x
C[C@@H]1CN(c2ccc(N3CCNC[C@@H]3C)cc2C#N)CCN1Cc1ccccc1,x,20*,x,x,7,10,3
C=CCN1[C@@H](Cc2ccccc2)COc2cccc(N3CCCC3)c2S1(=O)=O,x,1,x,x,x,-3,x
N#C/C(=C\c1ccc(-c2ccc([N+](=O)[O-])cc2)o1)C(=O)Nc1nc(-c2cccs2)cs1,1,-15,0,-23,-44,2,x
O=C([C@@H]1C[C@H]1c1ccccc1)N1CC[C@H]2[C@H](CCCN2Cc2cc(F)cc(F)c2)C1,x,0,x,x,x,-1,x
COc1cc(C(=O)NNC(=S)NC(=O)c2ccccc2C)cc(OC)c1OC,-1,10,0,7,-6,5,x
Cc1nn(-c2cccc(C(F)(F)F)c2)c(Cl)c1/C=N/Nc1cccc(C(=O)O)c1,16,26*,4,-8,1,7,13
CN(CC(=O)Nc1cc(Cl)ccc1-n1cncn1)Cc1ccccc1N1CCOCC1,x,1,x,0,-7,-3,x
O=C(CC[C@H]1O[C@@H](n2cnc3c(NC(=O)c4ccccc4)ncnc32)[C@H](O)[C@@H]1O)NCC1CCN(Cc2ccccc2)CC1,x,34*,x,x,2,8,27*
FC(F)Oc1ccc(NC(=S)NNc2ccnc3cc(Cl)ccc23)cc1,15,35*,8,15,-6,24,0
CCC[C@H](/C=C/C(=O)OC(C)(C)C)Sc1ccc(OC)cc1,x,1,x,x,x,2,x
CCOc1cc(N2CCOCC2)c(OCC)cc1NC(=O)CN1C(=O)NC(C)(c2ccc(OC)cc2)C1=O (configuration not stated),x,18*,x,5,-2,-3,3
O=C1S/C(=C\C=C\c2ccco2)C(=O)N1c1ccccc1,-6,21*,-4,9,-2,14,3
O=C(Oc1cccc(-n2cnnn2)c1)C1CCCCC1,-1,23*,1,-3,6,-2,17*
NS(=O)(=O)c1ccc(N=Nc2c(=O)[nH]n3c(=O)c4c([nH]c23)CCCC4)cc1,7,-6,7,1,6,16,x
CC(=O)Nc1ccc(C(/C=C/c2ccccc2)Cc2ccccc2)cc1 (configuration not stated),x,-10,x,x,x,-32,x
CC(C)(C)c1ccc(-c2cn(C[C@H](Cc3ccccc3)n3c(=O)c4ccccc4n3Cc3ccco3)nn2)cc1,x,-7,x,x,x,-2,x
O=C(CSc1ccc(-c2ccco2)nn1)Nc1ccc(F)cc1F,-2,19*,0,4,-2,22,2
O=C(N/N=C/c1c[nH]c2ccc(Br)cc12)c1ccn(Cc2ccc(Cl)cc2)n1,-6,-19,2,-26,-3,8,x
Cc1ccc(N(Cc2ccc(C(=O)NCC3CCCO3)cc2)S(C)(=O)=O)cc1C (configuration not stated),-6,20*,1,-4,7,-4,2
NS(=O)(=O)c1ccc(NC(=S)NC(=O)/C=C/c2ccco2)cc1,-11,19*,9,2,2,29,-10
CCn1c(CO)nc2c1c(=O)[nH]c(=O)n2Cc1ccccc1,1,20*,4,4,0,0,-2
Cc1ccc(S(=O)(=O)N(C)c2ccccc2C(=O)N2CCCC2)cc1,-4,17*,-1,5,2,4,5
Cc1cc(-c2ccc(S(=O)(=O)N3CCN(c4cccc(C)c4C)CC3)s2)on1,-10,-8,2,6,4,5,x
